From ChEMBL document CHEMBL1938239, “Novel analgesic/anti-inflammatory agents: diarylpyrrole acetic esters endowed with nitric oxide releasing properties” (J Med Chem, 2011) come the findings set out here.

SMILES strings stand for the structures. Active and inactive are the calls of the source. No cut-off for these calls is given here.

For one assay, the system named is J774. As to the kind of experiment: Selectivity ratio of IC50 for COX1 in mouse J774 cells to IC50 for COX2 in mouse J774 cells. In kind it is cell-based. The method in brief: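 Ratio of J774 IC50s, COX-1 over COX-2. For COX-1, cells were pretreated with compound for 15 min, then given 15 μM arachidonic acid for 30 min at 37 °C. For COX-2, cells received E. coli LPS 10 μg/mL for 24 h with compound at 0.01–10 μM. PGE2 was measured by RIA in triplicate wells over three experiments. IC50 came from a sigmoidal fit.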

In assay [1] the target is T1, Prostaglandin G/H synthase 1 (Mus musculus) (UniProt P22437).
T1 sequence (whole entry): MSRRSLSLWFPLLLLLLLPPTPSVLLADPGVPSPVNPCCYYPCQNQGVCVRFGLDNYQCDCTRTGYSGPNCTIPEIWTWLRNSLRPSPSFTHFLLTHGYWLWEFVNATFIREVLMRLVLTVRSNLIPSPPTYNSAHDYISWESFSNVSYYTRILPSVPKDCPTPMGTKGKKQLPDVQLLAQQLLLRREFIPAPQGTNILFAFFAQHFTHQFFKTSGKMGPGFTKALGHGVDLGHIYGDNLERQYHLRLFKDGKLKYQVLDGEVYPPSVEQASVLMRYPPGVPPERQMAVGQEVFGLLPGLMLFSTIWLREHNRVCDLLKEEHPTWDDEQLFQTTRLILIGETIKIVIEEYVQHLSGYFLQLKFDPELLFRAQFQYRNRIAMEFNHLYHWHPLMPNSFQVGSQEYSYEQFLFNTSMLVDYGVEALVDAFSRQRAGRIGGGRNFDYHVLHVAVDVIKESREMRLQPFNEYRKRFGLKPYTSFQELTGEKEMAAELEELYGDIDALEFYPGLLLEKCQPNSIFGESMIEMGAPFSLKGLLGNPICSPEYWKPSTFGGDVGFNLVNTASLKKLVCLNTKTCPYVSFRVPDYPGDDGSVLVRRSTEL
Nature of the assay: Inhibition of COX-1-mediated PGE2 production in arachidonic acid-stimulated mouse J774 cells at 10 uM incubated for 15 mins prior to arachidonic acid-challenge by radioimmunoassay. In kind it is cell-based. The method in brief:
(§1)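 J774 murine macrophages grown in DMEM with 10% FBS and allowed to adhere for 2 h at 37 °C. Where inhibition exceeded 50%, 0.01–1 μM was also tested. Supernatant PGE2 was measured by RIA as % inhibition versus control, in triplicate wells over three experiments. IC50 came from a sigmoidal variable-slope fit.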

The target of assay [2] is T2, Prostaglandin G/H synthase 1 (Mus musculus, UniProt P22437).
T2 sequence (P22437 whole entry): T1 sequence (whole entry)
Nature of the assay: Inhibition of COX-1-mediated PGE2 production in arachidonic acid-stimulated mouse J774 cells incubated for 15 mins prior to arachidonic acid-challenge by radioimmunoassay. It is filed as cell-based. An outline of the steps:
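J774 murine macrophages grown in DMEM with 10% FBS and allowed to adhere for 2 h at 37 °C. Cells were pretreated with compound at 10 μM for 15 min, then given 15 μM arachidonic acid for 30 min at 37 °C. Where inhibition exceeded 50%, 0.01–1 μM was also tested. Supernatant PGE2 was measured by RIA as % inhibition versus control, in triplicate wells over three experiments. IC50 came from a sigmoidal variable-slope fit.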

Assay [3] addresses T3, Prostaglandin G/H synthase 2 (Mus musculus, UniProt Q05769).
T3 sequence (Q05769 whole entry): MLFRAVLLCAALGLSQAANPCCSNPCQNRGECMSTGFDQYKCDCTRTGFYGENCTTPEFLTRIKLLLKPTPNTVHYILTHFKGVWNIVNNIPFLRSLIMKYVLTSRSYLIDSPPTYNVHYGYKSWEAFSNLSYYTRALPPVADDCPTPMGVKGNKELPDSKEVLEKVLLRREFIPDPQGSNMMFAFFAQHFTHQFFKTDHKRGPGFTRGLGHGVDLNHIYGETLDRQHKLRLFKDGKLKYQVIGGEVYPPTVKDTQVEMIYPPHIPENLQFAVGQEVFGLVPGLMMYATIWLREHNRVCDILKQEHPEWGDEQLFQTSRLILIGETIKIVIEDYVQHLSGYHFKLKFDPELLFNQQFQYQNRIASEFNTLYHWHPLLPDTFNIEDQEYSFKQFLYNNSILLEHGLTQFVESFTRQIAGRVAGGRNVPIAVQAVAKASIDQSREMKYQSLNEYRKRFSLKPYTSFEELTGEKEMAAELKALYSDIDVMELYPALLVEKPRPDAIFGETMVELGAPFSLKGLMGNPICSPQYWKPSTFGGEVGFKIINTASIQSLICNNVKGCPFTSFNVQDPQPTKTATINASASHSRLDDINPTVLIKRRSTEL
As to the kind of experiment: Inhibition of COX-2-mediated PGE2 production in LPS-stimulated mouse J774 cells after 24 hrs by radioimmunoassay. In kind it is cell-based.

Assay [4] has as its system Aorta. Nature of the assay: Vasorelaxation activity against KCl-induced contraction in isolated Wistar rat thoracic endothelium-denulated aortic rings in the presence of guanylate cyclase inhibitor ODQ. In kind it is functional, tissue-based. An outline of the steps: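 Thoracic aortic rings from male Wistar rats (250–350 g), endothelium removed by rubbing; rings relaxing ≥10% to ACh 10 μM on KCl 30 mM tone were discarded. ODQ 1 μM was incubated, then rings were contracted with KCl 30 mM and given 3-fold increasing concentrations of 1 nM–10 μM.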

For assay [5], the system named is Aorta. As to the kind of experiment: Vasorelaxation activity against KCl-induced contraction in isolated Wistar rat thoracic endothelium-denulated aortic rings. It is filed as functional, tissue-based. The method in brief:
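Endothelium-denuded thoracic aortic rings from male Wistar rats (250−350 g); denudation confirmed by <10% relaxation to 10 μM ACh. Rings precontracted with 30 mM KCl; compound added at 3-fold increasing concentrations, 1 nM to 10 μM. Isometric tension recorded. Emax given as % of KCl tone; pIC50 derived. Mean ± standard error of 6−10 experiments; repeated with 1 μM ODQ.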

Assay [6] has as its target T1, Prostaglandin G/H synthase 1 (Mus musculus). Nature of the assay: Inhibition of COX-1-mediated PGE2 production in arachidonic acid-stimulated mouse J774 cells at 0.1 uM incubated for 15 mins prior to arachidonic acid-challenge by radioimmunoassay. In kind it is cell-based. An outline of the steps:
as §1

Assay [7] shares this target. As to the kind of experiment: Inhibition of COX-1-mediated PGE2 production in arachidonic acid-stimulated mouse J774 cells at 1 uM incubated for 15 mins prior to arachidonic acid-challenge by radioimmunoassay. It is filed as cell-based. The method in brief: as §1
In assay [8] the target is T4, Prostaglandin G/H synthase 2 (Mus musculus) (UniProt Q05769).
T4 sequence (whole entry): T3 sequence (Q05769 whole entry)
Nature of the assay: Inhibition of COX-2-mediated PGE2 production in LPS-stimulated mouse J774 cells at 0.001 uM after 24 hrs by radioimmunoassay. It is filed as cell-based.

Consider `CSc1ccc(-n2c(-c3ccc(S(C)(=O)=O)cc3)cc(CC(=O)OCCCO)c2C)cc1`, for which, in the assay on J774, the Ratio IC50 is greater than 38.5. Besides, the inhibition (usually the percentage by which the read-out fell short of the control) in assay [1] is 36%. For the same compound, the concentration for half-maximal inhibition (IC50) (commonly the midpoint of a concentration-inhibition curve) in assay [2] is greater than 10 µM.
For `Cc1c(CC(=O)OCCO[N+](=O)[O-])cc(-c2ccc(S(C)(=O)=O)cc2)n1-c1ccc(F)cc1`, in the assay with J774, the Ratio IC50 was greater than 345. For the same compound, the IC50 in [3] is 29 nM; in the assay with Aorta [5], 3390 nM; in [2] it was greater than 10 µM. Further, in the assay on Aorta [4], the outcome was inactive. Besides, the inhibition in assay [1] is 0%.
Regarding `COc1ccc(-n2c(-c3ccc(S(C)(=O)=O)cc3)cc(CC(=O)OCCO)c2C)cc1`, the Ratio IC50 with J774 was greater than 9.1. Moreover, the inhibition in assay [1] was 5%. The same compound had an IC50 in [2] greater than 10 µM.
In the case of `COc1ccc(-n2c(-c3ccc(S(C)(=O)=O)cc3)cc(CC(=O)OCCCO)c2C)cc1`, the Ratio IC50 in the assay with J774 was greater than 14.3. Moreover, the inhibition in assay [1] is 27%. This compound also registered a half-maximal inhibitory concentration (IC50) in [2] greater than 10 µM.
For `CSc1ccc(-n2c(-c3ccc(S(C)(=O)=O)cc3)cc(CC(=O)OCCCO[N+](=O)[O-])c2C)cc1`, the Ratio IC50 in the assay on J774 was greater than 370. Further, the result in the assay on Aorta [4] was inactive. Moreover, the IC50 with Aorta [5] was greater than 10000 nM; in assay [2] it was greater than 10 µM. In assay [1], this compound yielded an inhibition of 0%.
`Cc1c(CC(=O)OCCCO[N+](=O)[O-])cc(-c2ccc(S(C)(=O)=O)cc2)n1-c1ccc(F)cc1`: the Ratio IC50 in the assay with J774 was greater than 269. The concentration for half-maximal inhibition (IC50) in [3] is 37.2 nM; in the assay on Aorta [5], greater than 10000 nM; in assay [2], greater than 10 µM. Further, the outcome in the assay with Aorta [4] was inactive. Also, the Emax – broadly, the maximal effect, on the per cent scale that the assay sets – with Aorta [5] was 41%. This compound yielded an inhibition in assay [1] of 28%.
Regarding `COc1ccc(-n2c(-c3ccc(S(C)(=O)=O)cc3)cc(CC(=O)OCCO[N+](=O)[O-])c2C)cc1`, the Ratio IC50 in the assay with J774 was determined as 37.6. Also, the inhibition in assay [6] came out at 12%; in [7] it was 30%; in [1] it was 55%. Besides, in the assay with Aorta [4], the result was inactive. Besides, the results for the half-maximal inhibitory concentration (IC50) (with Aorta [5]; in assay [2]) were 178 nM and 6.4 µM, respectively.
Turning to `Cc1c(CC(=O)OCCCO[N+](=O)[O-])cc(-c2ccc(S(C)(=O)=O)cc2)n1-c1ccccc1`, the Ratio IC50 with J774 was greater than 238. In addition, the concentration for half-maximal inhibition (IC50) is 42 nM in [3], greater than 10000 nM in the assay with Aorta [5] and greater than 10 µM in assay [2]. Further, in the assay on Aorta [4], the result was inactive. The compound also came in with a maximal effect (Emax) with Aorta [5] of 44%. Besides, the inhibition in [1] was found to be 27%.
With `Cc1c(CC(=O)OCCCO)cc(-c2ccc(S(C)(=O)=O)cc2)n1-c1ccc(F)cc1`, the Ratio IC50 with J774 was greater than 179. For the same compound, the IC50 in assay [3] is 56 nM; in assay [2], greater than 10 µM. In assay [1], this compound came in with an inhibition of 0%.
As to `Cc1c(CC(=O)O)cc(-c2ccc(S(C)(=O)=O)cc2)n1-c1ccc(F)cc1`, the Ratio IC50 in the assay with J774 was greater than 20. The 50% inhibitory concentration (IC50) was 500 nM in assay [3] and greater than 10 µM in assay [2].
Turning to `Cc1c(CC(=O)OCCO)cc(-c2ccc(S(C)(=O)=O)cc2)n1-c1ccc(F)cc1`, the Ratio IC50 with J774 was greater than 256. Moreover, the results for the half-maximal inhibitory concentration (IC50) in assay [3] and in [2] were 39 nM and greater than 10 µM, respectively. Moreover, the inhibition in [1] was 21%.
On to `CSc1ccc(-n2c(-c3ccc(S(C)(=O)=O)cc3)cc(CC(=O)O)c2C)cc1`, for which, in the assay on J774, the Ratio IC50 was greater than 769. For the same compound, the figures for the IC50 in assay [3] and in assay [2] were 13 nM and greater than 10 µM, respectively. Further, the inhibition in assay [1] came to 45%.
For the compound `Cc1c(CC(=O)OCCO)cc(-c2ccc(S(C)(=O)=O)cc2)n1-c1ccccc1`, in the assay with J774, the Ratio IC50 is greater than 104. The IC50 in assay [3] is 96 nM; in assay [2], greater than 10 µM. This compound had an inhibition in [1] of 22%.
As for `CSc1ccc(-n2c(-c3ccc(S(C)(=O)=O)cc3)cc(CC(=O)OCCO)c2C)cc1`, the Ratio IC50 in the assay on J774 turned out to be 37.4. Besides, the results for the inhibition in assay [6], in assay [7] and in [1] were 11%, 40% and 62%, respectively. The concentration for half-maximal inhibition (IC50) in [2] was found to be 3.18 µM.
In the assay with Aorta [5], `O=[N+]([O-])OCC(CO[N+](=O)[O-])O[N+](=O)[O-]` [NITROGLYCERIN] had a maximum response (Emax) of 73% and a half-inhibitory concentration (IC50) of 126 nM.
Turning to `Cc1c(CC(=O)OCCO[N+](=O)[O-])cc(-c2ccc(S(C)(=O)=O)cc2)n1-c1ccccc1`, in the assay with J774, the Ratio IC50 was greater than 233. Also, in the assay on Aorta [4], the outcome was inactive. Also, in the assay on Aorta [5], the maximal effect (Emax) was found to be 65% and half-maximal inhibition (IC50) required 1740 nM. This compound gave an inhibition in [1] of 19%. In assay [2], the half-inhibitory concentration (IC50) was greater than 10 µM.
Regarding `CSc1ccc(-n2c(-c3ccc(S(C)(=O)=O)cc3)cc(CC(=O)OCCO[N+](=O)[O-])c2C)cc1`, in the assay on J774, the Ratio IC50 is greater than 588. The IC50 was 17 nM in assay [3], 457 nM in the assay on Aorta [5] and greater than 10 µM in [2]. The outcome with Aorta [4] was inactive. This compound showed a maximal effect (Emax) in the assay with Aorta [5] of 65%. The compound further returned an inhibition in assay [1] of 0%.
For the compound `Cc1c(CC(=O)O)cc(-c2ccc(S(C)(=O)=O)cc2)n1-c1ccccc1`, the Ratio IC50 in the assay on J774 is greater than 10. In addition, the inhibition in assay [1] came out at 0%. In addition, the IC50 in [2] was greater than 10 µM.
As to `COc1ccc(-n2c(-c3ccc(S(C)(=O)=O)cc3)cc(CC(=O)OCCCO[N+](=O)[O-])c2C)cc1`, the Ratio IC50 with J774 is greater than 4170. Moreover, the inhibition in [7] stood at 0%; in assay [8], 39%. Further, the half-maximal inhibitory concentration (IC50) in [3] is 2.4 nM; in the assay on Aorta [5], greater than 10000 nM; in [2], greater than 10 µM. For the same compound, the outcome in the assay on Aorta [4] was inactive.
